# Assay results taken from ChEMBL document CHEMBL4043093, “2-Oxo-3, 4-dihydropyrimido[4, 5-d]pyrimidinyl derivatives as new irreversible pan fibroblast growth factor receptor (FGFR) inhibitors” (Eur J Med Chem, 2017).
# Key:
# [1] = molecular target: Eukaryotic translation initiation factor 2-alpha kinase 1 (Homo sapiens) (UniProt Q9BQI3); test: Inhibition of wild-type human partial length EIF2AK1 (Q147 to E603 residues) expressed in HEK293 cells assessed as residual activity at 1000 nM after 30 mins by Kinomescan method relative to control; type: cell-based
# [2] = molecular target: Activin receptor type-1 (Homo sapiens) (UniProt Q04771); test: Inhibition of wild-type human ACVR1 (C188 to C509 residues) expressed in Escherichia coli BL21 assessed as residual activity at 1000 nM after 30 mins by Kinomescan method relative to control
# Chain of Activin receptor type-1 (Homo sapiens) (Q04771 whole entry, the tested form may be a part): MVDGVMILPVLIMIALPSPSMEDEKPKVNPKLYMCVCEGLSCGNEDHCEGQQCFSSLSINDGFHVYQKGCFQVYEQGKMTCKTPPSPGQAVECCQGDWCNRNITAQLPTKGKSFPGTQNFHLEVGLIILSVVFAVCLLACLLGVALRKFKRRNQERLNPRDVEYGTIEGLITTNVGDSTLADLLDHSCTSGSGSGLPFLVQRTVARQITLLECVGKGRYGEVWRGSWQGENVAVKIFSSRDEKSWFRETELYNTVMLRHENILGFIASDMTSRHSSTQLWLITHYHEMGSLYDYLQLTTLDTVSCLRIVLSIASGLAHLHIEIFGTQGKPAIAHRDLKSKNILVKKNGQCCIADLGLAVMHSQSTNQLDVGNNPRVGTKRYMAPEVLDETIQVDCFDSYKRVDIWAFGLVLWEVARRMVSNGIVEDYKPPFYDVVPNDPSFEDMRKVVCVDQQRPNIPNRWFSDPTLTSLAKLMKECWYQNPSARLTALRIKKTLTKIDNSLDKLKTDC
# Procedure, shortened: (§1)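 Single-point screen at a fixed 1 µM, run within a 456-kinase DiscoveRx KINOMEscan panel. Each kinase's read-out is Percent Control, i.e. signal relative to a control without compound. Hits were scored by a Percent Control < 35 cut-off, and an S(35) selectivity score was calculated across the non-mutant kinases.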
# [3] = molecular target: Interferon-induced, double-stranded RNA-activated protein kinase (Homo sapiens) (UniProt P19525); test: Inhibition of wild-type human partial length PRKR (F247 to C551 residues) expressed in Escherichia coli BL21 assessed as residual activity at 1000 nM after 30 mins by Kinomescan method relative to control
# [4] = molecular target: Cyclin-dependent kinase 4 (Homo sapiens) (UniProt P11802); test: Inhibition of wild-type human full length CDK4 (M1 to E303 residues) expressed in HEK293 cells assessed as residual activity at 1000 nM after 30 mins by Kinomescan method relative to control; type: cell-based; procedure, shortened: as §1
# [5] = molecular target: Casein kinase I isoform gamma-2 (Homo sapiens) (UniProt P78368); test: Inhibition of wild-type human full length CSNK1G2 (M1 to K415 residues) expressed in Escherichia coli BL21 assessed as residual activity at 1000 nM after 30 mins by Kinomescan method relative to control; procedure, shortened: as §1
# Chain of Casein kinase I isoform gamma-2 (Homo sapiens) (P78368 whole entry, looked up, the tested form may be a part, canonical isoform): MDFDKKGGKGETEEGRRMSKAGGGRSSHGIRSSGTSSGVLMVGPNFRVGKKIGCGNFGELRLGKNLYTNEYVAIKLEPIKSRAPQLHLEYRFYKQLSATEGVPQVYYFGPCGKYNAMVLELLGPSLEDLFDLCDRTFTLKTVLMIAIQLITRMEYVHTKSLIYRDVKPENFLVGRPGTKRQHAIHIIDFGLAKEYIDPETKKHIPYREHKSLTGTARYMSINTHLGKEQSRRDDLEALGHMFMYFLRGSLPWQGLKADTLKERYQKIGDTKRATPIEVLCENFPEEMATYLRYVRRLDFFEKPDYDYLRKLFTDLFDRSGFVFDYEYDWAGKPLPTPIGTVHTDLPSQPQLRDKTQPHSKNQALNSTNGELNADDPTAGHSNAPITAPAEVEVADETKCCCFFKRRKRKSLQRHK
# [6] = system: Receptor-type tyrosine-protein kinase FLT3 (Homo sapiens), P36888 [D835H]; test: Inhibition of human partial length FLT3 D835H mutant (V592 to Y969 residues) expressed in Escherichia coli BL21 assessed as residual activity at 1000 nM after 30 mins by Kinomescan method relative to control
# Procedure, shortened: (§2)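 KINOMEscan binding panel of 456 kinases, with the test compound at a single concentration of 1 µM. Read-out is Percent Control.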
# [7] = molecular target: Mitogen-activated protein kinase kinase kinase 1 (Homo sapiens) (UniProt Q13233); test: Inhibition of wild-type human partial length MAP3K1 (L1202 to W1512 residues) expressed in HEK293 cells assessed as residual activity at 1000 nM after 30 mins by Kinomescan method relative to control; type: cell-based
# [8] = molecular target: Tyrosine-protein kinase JAK1 (Homo sapiens) (UniProt P23458); test: Inhibition of wild-type human partial length JAK1 JH1 catalytic domain (V856 to K1154 residues) expressed in Escherichia coli BL21 assessed as residual activity at 1000 nM after 30 mins by Kinomescan method relative to control
# Chain of Tyrosine-protein kinase JAK1 (Homo sapiens) (P23458 whole entry, the tested form may be a part): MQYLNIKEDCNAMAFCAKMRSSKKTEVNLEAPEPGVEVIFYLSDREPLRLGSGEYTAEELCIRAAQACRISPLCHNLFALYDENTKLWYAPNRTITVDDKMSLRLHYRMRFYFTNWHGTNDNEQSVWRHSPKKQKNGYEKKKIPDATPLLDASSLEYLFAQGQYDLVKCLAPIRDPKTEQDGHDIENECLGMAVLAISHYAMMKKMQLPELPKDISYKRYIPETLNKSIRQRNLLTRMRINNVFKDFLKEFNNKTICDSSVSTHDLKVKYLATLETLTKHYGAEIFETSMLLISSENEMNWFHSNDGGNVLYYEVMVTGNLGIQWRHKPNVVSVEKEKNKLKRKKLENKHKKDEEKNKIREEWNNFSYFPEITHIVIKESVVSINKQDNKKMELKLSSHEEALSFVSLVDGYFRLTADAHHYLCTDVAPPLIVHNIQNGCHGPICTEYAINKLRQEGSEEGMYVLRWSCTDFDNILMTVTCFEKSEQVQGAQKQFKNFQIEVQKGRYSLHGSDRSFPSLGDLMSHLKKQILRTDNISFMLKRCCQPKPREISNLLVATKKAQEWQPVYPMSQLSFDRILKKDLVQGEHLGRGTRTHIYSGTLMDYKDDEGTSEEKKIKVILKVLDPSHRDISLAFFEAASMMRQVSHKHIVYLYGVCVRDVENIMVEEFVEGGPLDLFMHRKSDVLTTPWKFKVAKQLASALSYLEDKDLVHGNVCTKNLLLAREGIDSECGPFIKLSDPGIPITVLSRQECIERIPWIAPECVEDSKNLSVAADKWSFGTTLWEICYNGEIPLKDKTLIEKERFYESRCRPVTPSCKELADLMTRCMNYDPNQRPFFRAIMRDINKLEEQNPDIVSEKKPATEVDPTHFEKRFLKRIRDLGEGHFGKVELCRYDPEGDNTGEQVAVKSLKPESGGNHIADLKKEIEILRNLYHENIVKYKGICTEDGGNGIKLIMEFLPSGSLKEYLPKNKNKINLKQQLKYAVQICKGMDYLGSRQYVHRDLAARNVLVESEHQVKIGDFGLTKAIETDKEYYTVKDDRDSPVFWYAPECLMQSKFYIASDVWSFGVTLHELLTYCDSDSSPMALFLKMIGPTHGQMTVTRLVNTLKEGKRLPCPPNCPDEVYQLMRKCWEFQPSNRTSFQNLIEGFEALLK
# [9] = molecular target: Fibroblast growth factor receptor 1 (Homo sapiens, UniProt P11362); test: Inhibition of wild-type human partial length FGFR1 (P357 to V669 residues) expressed in Escherichia coli BL21 assessed as residual activity at 1000 nM after 30 mins by Kinomescan method relative to control
# [10] = system: Epidermal growth factor receptor (Homo sapiens), P00533 [UNDEFINED MUTATION]; test: Inhibition of human partial length EGFR L747-T751del/Sins mutant expressed in Escherichia coli BL21 assessed as residual activity at 1000 nM after 30 mins by Kinomescan method relative to control; procedure, shortened: as §2
# Chain of Epidermal growth factor receptor (Homo sapiens), P00533 [UNDEFINED MUTATION] (P00533 whole entry, looked up, stated change not applied, the tested form may be a part): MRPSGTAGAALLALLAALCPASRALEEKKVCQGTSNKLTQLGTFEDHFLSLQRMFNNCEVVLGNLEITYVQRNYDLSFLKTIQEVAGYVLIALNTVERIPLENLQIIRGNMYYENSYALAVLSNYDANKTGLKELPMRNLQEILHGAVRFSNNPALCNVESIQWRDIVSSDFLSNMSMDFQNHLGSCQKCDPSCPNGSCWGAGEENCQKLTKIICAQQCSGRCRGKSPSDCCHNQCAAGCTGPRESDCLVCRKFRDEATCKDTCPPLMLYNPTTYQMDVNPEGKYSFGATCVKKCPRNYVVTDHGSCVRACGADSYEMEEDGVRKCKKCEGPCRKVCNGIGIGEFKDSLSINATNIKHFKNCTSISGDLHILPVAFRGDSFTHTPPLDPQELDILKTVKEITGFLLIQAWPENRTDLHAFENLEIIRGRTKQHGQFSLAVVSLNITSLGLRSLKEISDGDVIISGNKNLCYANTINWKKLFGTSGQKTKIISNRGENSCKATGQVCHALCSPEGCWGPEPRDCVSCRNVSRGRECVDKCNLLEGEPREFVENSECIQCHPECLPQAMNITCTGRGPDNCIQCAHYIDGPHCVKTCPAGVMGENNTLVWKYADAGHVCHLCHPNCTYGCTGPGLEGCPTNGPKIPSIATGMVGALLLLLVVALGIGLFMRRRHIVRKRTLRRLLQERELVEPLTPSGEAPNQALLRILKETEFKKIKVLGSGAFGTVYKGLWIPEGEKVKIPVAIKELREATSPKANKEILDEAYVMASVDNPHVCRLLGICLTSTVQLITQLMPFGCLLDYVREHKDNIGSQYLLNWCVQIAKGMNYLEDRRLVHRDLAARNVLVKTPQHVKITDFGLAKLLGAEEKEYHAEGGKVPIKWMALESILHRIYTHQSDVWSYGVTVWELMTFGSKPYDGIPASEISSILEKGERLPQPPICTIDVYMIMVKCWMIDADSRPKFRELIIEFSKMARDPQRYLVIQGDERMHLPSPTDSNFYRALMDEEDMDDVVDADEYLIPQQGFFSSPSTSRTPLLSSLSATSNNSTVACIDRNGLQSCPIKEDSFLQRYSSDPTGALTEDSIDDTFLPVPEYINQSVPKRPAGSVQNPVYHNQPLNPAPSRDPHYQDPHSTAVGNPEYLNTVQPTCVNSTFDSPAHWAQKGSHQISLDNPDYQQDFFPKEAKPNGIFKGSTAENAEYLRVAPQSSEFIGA
# [11] = molecular target: Serine/threonine-protein kinase D1 (Homo sapiens) (UniProt Q15139); test: Inhibition of wild-type human partial length PRKD1 (G551 to E870 residues) expressed in Escherichia coli BL21 assessed as residual activity at 1000 nM after 30 mins by Kinomescan method relative to control
# Chain of Serine/threonine-protein kinase D1 (Homo sapiens) (Q15139 whole entry, the tested form may be a part): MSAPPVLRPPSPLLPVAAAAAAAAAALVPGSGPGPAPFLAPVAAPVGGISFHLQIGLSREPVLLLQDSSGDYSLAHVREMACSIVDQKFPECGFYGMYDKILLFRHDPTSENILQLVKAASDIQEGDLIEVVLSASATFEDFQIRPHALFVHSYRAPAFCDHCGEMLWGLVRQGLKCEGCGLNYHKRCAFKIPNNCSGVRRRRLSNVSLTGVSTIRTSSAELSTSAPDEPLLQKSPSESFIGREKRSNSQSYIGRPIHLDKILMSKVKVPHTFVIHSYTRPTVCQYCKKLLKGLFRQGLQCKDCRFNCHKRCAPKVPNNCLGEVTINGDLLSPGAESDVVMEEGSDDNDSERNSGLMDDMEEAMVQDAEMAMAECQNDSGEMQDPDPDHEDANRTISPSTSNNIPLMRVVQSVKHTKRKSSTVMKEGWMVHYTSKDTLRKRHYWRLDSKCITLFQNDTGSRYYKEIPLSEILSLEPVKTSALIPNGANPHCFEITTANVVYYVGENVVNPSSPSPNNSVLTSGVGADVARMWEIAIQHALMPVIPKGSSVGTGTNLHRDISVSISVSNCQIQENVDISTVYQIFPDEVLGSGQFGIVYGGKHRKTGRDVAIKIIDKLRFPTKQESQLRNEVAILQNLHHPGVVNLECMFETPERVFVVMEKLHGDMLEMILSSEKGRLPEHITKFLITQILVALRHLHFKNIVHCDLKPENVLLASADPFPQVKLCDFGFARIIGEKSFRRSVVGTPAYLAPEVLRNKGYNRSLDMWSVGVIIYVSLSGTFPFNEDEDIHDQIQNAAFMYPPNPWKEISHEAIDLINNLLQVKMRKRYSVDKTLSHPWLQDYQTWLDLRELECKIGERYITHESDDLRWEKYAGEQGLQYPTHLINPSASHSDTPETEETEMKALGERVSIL
# [12] = molecular target: Serine/threonine-protein kinase Nek2 (Homo sapiens) (UniProt P51955); test: Inhibition of wild-type human partial length NEK2 (M1 to K309 residues) expressed in Escherichia coli BL21 assessed as residual activity at 1000 nM after 30 mins by Kinomescan method relative to control
# [13] = molecular target: Casein kinase I isoform alpha-like (Homo sapiens) (UniProt Q8N752); test: Inhibition of wild-type human full length CSNK1A1L (M1 to N337 residues) expressed in Escherichia coli BL21 assessed as residual activity at 1000 nM after 30 mins by Kinomescan method relative to control; procedure, shortened: as §1
# Chain of Casein kinase I isoform alpha-like (Homo sapiens) (Q8N752 whole entry, the tested form may be a part, canonical isoform): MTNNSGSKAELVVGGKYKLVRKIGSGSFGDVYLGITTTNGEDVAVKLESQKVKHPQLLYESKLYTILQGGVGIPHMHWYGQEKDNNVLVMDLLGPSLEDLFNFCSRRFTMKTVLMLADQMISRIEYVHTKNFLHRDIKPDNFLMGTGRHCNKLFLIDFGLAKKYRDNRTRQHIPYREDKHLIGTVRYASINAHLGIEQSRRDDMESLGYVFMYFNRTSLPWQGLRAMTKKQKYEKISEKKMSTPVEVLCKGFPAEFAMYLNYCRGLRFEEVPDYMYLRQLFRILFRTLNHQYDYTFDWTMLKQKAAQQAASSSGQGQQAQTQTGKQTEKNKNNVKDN
# [14] = molecular target: Calcium/calmodulin-dependent protein kinase type 1B (Homo sapiens) (UniProt Q6P2M8); test: Inhibition of wild-type human partial length CAMK1B (W9 to A311 residues) expressed in HEK293 cells assessed as residual activity at 1000 nM after 30 mins by Kinomescan method relative to control; type: cell-based
# Chain of Calcium/calmodulin-dependent protein kinase type 1B (Homo sapiens) (Q6P2M8 whole entry, the tested form may be a part): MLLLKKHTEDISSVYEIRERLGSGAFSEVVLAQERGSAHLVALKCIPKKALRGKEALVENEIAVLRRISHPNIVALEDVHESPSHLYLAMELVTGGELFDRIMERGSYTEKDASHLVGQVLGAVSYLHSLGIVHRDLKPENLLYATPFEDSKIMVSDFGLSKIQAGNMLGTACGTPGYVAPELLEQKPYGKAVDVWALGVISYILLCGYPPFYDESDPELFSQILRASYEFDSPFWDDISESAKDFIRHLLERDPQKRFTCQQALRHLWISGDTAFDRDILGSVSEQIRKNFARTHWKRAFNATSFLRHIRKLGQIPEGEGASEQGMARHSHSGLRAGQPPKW
# [15] = system: Mast/stem cell growth factor receptor Kit (Homo sapiens), P10721 [V559D,V654A]; test: Inhibition of human partial length KIT V559D/V654A double mutant (Y545 to D952 residues) expressed in Escherichia coli BL21 assessed as residual activity at 1000 nM after 30 mins by Kinomescan method relative to control; procedure, shortened: as §2
# [16] = molecular target: Ribosomal protein S6 kinase alpha-5 (Homo sapiens) (UniProt O75582); test: Inhibition of wild-type human partial length C-terminal RPS6KA5 kinase domain 2 (V390 to T718 residues) expressed in Escherichia coli BL21 assessed as residual activity at 1000 nM after 30 mins by Kinomescan method relative to control
# [17] = molecular target: cAMP-dependent protein kinase catalytic subunit PRKX (Homo sapiens) (UniProt P51817); test: Inhibition of wild-type human partial length PRKX (M1 to F358 residues) expressed in Escherichia coli BL21 assessed as residual activity at 1000 nM after 30 mins by Kinomescan method relative to control
# [18] = molecular target: Serine/threonine-protein kinase mTOR (Homo sapiens) (UniProt P42345); test: Inhibition of wild-type human partial length MTOR (L1382 to W2549 residues) expressed in HEK293 cells assessed as residual activity at 1000 nM after 30 mins by Kinomescan method relative to control; type: cell-based
# [19] = molecular target: Homeodomain-interacting protein kinase 1 (Homo sapiens) (UniProt Q86Z02); test: Inhibition of wild-type human partial length HIPK1 (M146 to I555 residues) expressed in HEK293 cells assessed as residual activity at 1000 nM after 30 mins by Kinomescan method relative to control; type: cell-based
# [20] = molecular target: Mitogen-activated protein kinase kinase kinase 19 (Homo sapiens) (UniProt Q56UN5); test: Inhibition of wild-type human partial length YSK4 (T1019 to H1328 residues) expressed in HEK293 cells assessed as residual activity at 1000 nM after 30 mins by Kinomescan method relative to control; type: cell-based
# [21] = molecular target: Bone morphogenetic protein receptor type-1A (Homo sapiens) (UniProt P36894); test: Inhibition of wild-type human partial length BMPR1A (Q214 to I532 residues) expressed in Escherichia coli BL21 assessed as residual activity at 1000 nM after 30 mins by Kinomescan method relative to control
smiles,measurement,setting,value
COc1cc(OC)c(Cl)c(N2Cc3cnc(Nc4ccc(F)cc4)nc3N(C3CCN(C(=O)/C=C/CN(C)C)CC3)C2=O)c1Cl,Activity,[1],100%
same,Activity,[2],100%
same,Activity,[3],76%
same,Activity,[4],100%
same,Activity,[5],100%
same,Activity,[6],100%
same,Activity,[7],100%
same,Activity,[8],93%
same,Activity,[9],0.6%
same,Activity,[10],95%
same,Activity,[11],73%
same,Activity,[12],53%
same,Activity,[13],100%
same,Activity,[14],100%
same,Activity,[15],99%
same,Activity,[16],100%
same,Activity,[17],100%
same,Activity,[18],93%
same,Activity,[19],100%
same,Activity,[20],93%
same,Activity,[21],100%
